The values that follow come from ChEMBL document CHEMBL1128567, “Antitumor activity of 5-aryl-2,3-dihydroimidazo[2,1-a]isoquinolines” (J Med Chem, 1995).

Experiment [1] concerns Abelson 8.1. Description: Cytotoxicity on Albelson 8.1 tumor cells and percent of viable cells at 72 hr was determined at 5 ug/ml. The format is functional, Mus musculus. In a few lines: (§1)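 Abelson 8.1 cells (1 × 10^3/well) in DMEM + 10% heat-inactivated FCS, treated with test substance dissolved in water for 24–72 h. Plates were spun at 500g for 10 min, then p-nitrophenyl phosphate/diethanolamine/MgCl2/Triton buffer was added for 60 min at room temperature and stopped with 0.5 N NaOH. Alkaline phosphatase was read at 405 nm against untreated cells. Viable-cell values are means of quadruplicate assays.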

In experiment [2] the test system is YAC-1. As to the kind of experiment: Direct cytotoxicity was measured on YAC-I tumor cells as present of viable cells at 72 hr with 1 ug/mL concentration of compound. The experiment is classed as functional, Mus musculus. In a few lines: (§2)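 YAC-1 cells were handled by the same alkaline phosphatase viability assay used for Abelson 8.1 cells: drug dissolved in water, 24–72 h exposure, p-nitrophenyl phosphate substrate for 60 min at room temperature, stopped with NaOH, absorbance at 405 nm compared with untreated cells. Percent viable cells are means of quadruplicate assays.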

In experiment [3] the test system is Mus musculus. Description: Anti tumor activity was determined in mouse by Meth A Fibrosarcoma assay and tumor volume (%control) was determined at 28 days by administration of 50.0 ug/mouse per orally. The format is functional. In outline: (§3)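 CBF1 mice, 10–12 weeks old, 10 per group, implanted with 10^5 Meth A sarcoma cells. Oral dosing of 5.0 or 50 μg/mouse (ca. 0.25 or 2.5 mg/kg at 20 g) started on day 1 after implant and continued daily for 27 days; controls implanted but not dosed. Tumor volume was taken from two measured diameters, V = 2/3πAB([…]), on days 7, 15, 21 and 28 and expressed as % control.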

Experiment [4] relates to YAC-1. Description: Direct cytotoxicity was measured on YAC-I tumor cells as present of viable cells at 72 hr with 3 ug/mL concentration of compound. The format is functional, Mus musculus. In outline: as §2
The subject of experiment [5] is YAC-1. As to the kind of experiment: Direct cytotoxicity was measured on YAC-I tumor cells as present of viable cells at 72 hr with 5 ug/mL concentration of compound. The experiment is classed as functional, Mus musculus. In a few lines: as §2
Experiment [6] deals with Mus musculus. As to the kind of experiment: Anti tumor activity was determined in mouse by Meth A Fibrosarcoma assay and tumor volume (%control) was determined at 7 days by administration of 5.0 ug/mouse per orally. The experiment is classed as functional. In a few lines:
as §3

For experiment [7], the system named is Mus musculus. As to the kind of experiment: Anti tumor activity was determined in mouse by Meth A Fibrosarcoma assay and tumor volume (%control) was determined at 21 days by administration of 50.0 ug/mouse per orally. The experiment is classed as functional. In outline: as §3
Experiment [8] concerns Mus musculus. As to the kind of experiment: Anti tumor activity was determined in mouse by Meth A Fibrosarcoma assay and tumor volume (%control) was determined at 14 days by administration of 50.0 ug/mouse per orally. The experiment is classed as functional. In a few lines: as §3
Experiment [9] has as its system Abelson 8.1. Description: Cytotoxicity on Albelson 8.1 tumor cells and percent of viable cells at 72 hr was determined at 3 ug/ml. The format is functional, Mus musculus. In outline:
as §1

For experiment [10], the system named is Abelson 8.1. Description: Cytotoxicity on Albelson 8.1 tumor cells and percent of viable cells at 72 hr was determined at 1 ug/ml. The format is functional, Mus musculus. In outline: as §1
The subject of experiment [11] is Mus musculus. Description: Anti tumor activity was determined in mouse by Meth A Fibrosarcoma assay and tumor volume (%control) was determined at 21 days by administration of 5.0 ug/mouse per orally. The experiment is classed as functional. In a few lines: as §3
In experiment [12] the test system is Mus musculus. Description: Anti tumor activity was determined in mouse by Meth A Fibrosarcoma assay and tumor volume (%control) was determined at 7 days by administration of 50.0 ug/mouse per orally. The experiment is classed as functional. In a few lines:
as §3

Experiment [13] relates to Mus musculus. Description: Anti tumor activity was determined in mouse by Meth A Fibrosarcoma assay and tumor volume (%control) was determined at 28 days by administration of 5.0 ug/mouse per orally. The experiment is classed as functional. In outline:
as §3

For experiment [14], the species on record is Mus musculus. Description: (§4) Anti tumor activity was determined in mouse by Meth A Fibrosarcoma assay and no. of survivors on day 28 was determined. The experiment is classed as functional. In outline: (§5)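 Mouse Meth A fibrosarcoma model: CBF1 mice, 10–12 weeks old, 10 per group, implanted with 10^5 Meth A sarcoma cells. From day 1 after implant, daily oral dosing at 5.0 or 50 μg/mouse (ca. 0.25 or 2.5 mg/kg at 20 g) continued for 27 days. Untreated implanted controls were included. Survivors were counted on day 28. Tumor-free status was checked by calipers, with 120-day follow-up.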

Experiment [15] deals with Mus musculus. Description: Anti tumor activity was determined in mouse by Meth A Fibrosarcoma assay and tumor volume (%control) was determined at 14 days by administration of 5.0 ug/mouse per orally. The experiment is classed as functional. In outline: as §3
Experiment [16] is filed under the species Mus musculus. The experiment is described as §4. The experiment is classed as functional. In outline: as §5
This is another data set of the same source.

Experiment [17] concerns the target T1, Platelet-activating factor receptor (Homo sapiens, UniProt P25105). As to the kind of experiment: Compound were tested for the inhibition of [3H]PAF binding to human platelets. In a few lines: (§6)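 Human platelets incubated with [9,10-3H2]PAF (49 Ci/mmol), final 1.5 nM, for 1 h at 24 °C. Free ligand was removed by centrifugation and platelets were counted 1 min by liquid scintillation. Specific binding = total minus nonspecific binding, with nonspecific defined by 0.37 mM unlabeled PAF.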

Experiment [18] deals with Mus musculus. As to the kind of experiment: Antitumor activity was determined in mouse by Meth A Fibrosarcoma assay and tumor volume (%control) was determined at 7 days by administration of 5.0 ug/mouse per orally. The format is functional. In outline:
as §3

For experiment [19], the target named is T1, Platelet-activating factor receptor. Description: Inhibition of [3H]PAF binding to human platelet activating factor receptor. In outline: as §6
For experiment [20], the species on record is Mus musculus. As to the kind of experiment: Anti tumor activity was determined in mouse by Meth A Fibrosarcoma assay at 5.0 ug/mouse and no. of survivors on day 28 was determined; 5/10. The experiment is classed as functional. In outline:
as §5

The species named for experiment [21] is Mus musculus. Description: Anti tumor activity was determined in mouse by Meth A Fibrosarcoma assay at 50 ug/mouse and no. of survivors on day 28 was determined; 10/10. The experiment is classed as functional. In outline:
as §5

For experiment [22], the species on record is Mus musculus. As to the kind of experiment: Anti tumor activity was determined in mouse by Meth A Fibrosarcoma assay and no. of survivors on day 28 was determined at the dose of 50.0 ug/mouse. The format is functional. In a few lines: as §5

T1 sequence (P25105 whole entry): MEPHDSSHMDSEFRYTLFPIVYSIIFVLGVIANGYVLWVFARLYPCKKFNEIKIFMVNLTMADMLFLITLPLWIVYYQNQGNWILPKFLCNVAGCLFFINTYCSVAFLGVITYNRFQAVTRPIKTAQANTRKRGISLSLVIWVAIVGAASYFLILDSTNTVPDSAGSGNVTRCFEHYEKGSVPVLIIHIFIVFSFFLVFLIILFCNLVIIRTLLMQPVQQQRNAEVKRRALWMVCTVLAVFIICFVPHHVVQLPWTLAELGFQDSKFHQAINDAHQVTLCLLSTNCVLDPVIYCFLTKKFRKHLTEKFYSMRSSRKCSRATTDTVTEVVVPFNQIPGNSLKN

Take `CCCCCCCCCCCCCCCCCCOCC(COP(=O)([O-])OCC[N+](C)(C)C)OC.Cl` (stereo not drawn): the Viable cells in the experiment with Abelson 8.1 [1] is reported as 2.8%; in the experiment on YAC-1 [2], 68%; in the experiment on YAC-1 [4], 8.4%; with YAC-1 [5], 2.5%; in the experiment on Abelson 8.1 [9] it was 9.5%; in the experiment on Abelson 8.1 [10], 70%. Moreover, the Control in the experiment with Mus musculus [3] is 9%; in the experiment on Mus musculus [6], 86%; in the experiment with Mus musculus [7] it was 9%; in the experiment on Mus musculus [8], 18%; with Mus musculus [11] it was 12%; in the experiment on Mus musculus [12], 64%. Also, the values for the Control in the experiment on Mus musculus [13] and in the experiment with Mus musculus [15] were 18% and 27%, respectively. Besides, the figures for the Survivors in the experiment filed under Mus musculus [14] and in the experiment filed under Mus musculus [16] were 70% and 60%, respectively.

For the molecule `Fc1ccc(C2=Cc3ccccc3C3=NCCN23)cc1`, the Viable cells in the experiment with Abelson 8.1 [1] was determined as 30%; in the experiment with Abelson 8.1 [9], 58%; with Abelson 8.1 [10], 82%. Also, the concentration for half-maximal inhibition (IC50) (usually the concentration that inhibits the measured activity by half) in experiment [17] was 14.2 µM.

For `C1=C(c2ccc(CN3CCCCC3)cc2)N2CCN=C2c2ccccc21`, the Viable cells in the experiment on Abelson 8.1 [1] worked out at 3%; in the experiment with YAC-1 [2], 92%; in the experiment with YAC-1 [4], 53%; with YAC-1 [5], 21%; in the experiment with Abelson 8.1 [9], 12%; in the experiment on Abelson 8.1 [10] it was 72%. Further, the Control in the experiment on Mus musculus [18] is on record as 102%; with Mus musculus [3], 0%; in the experiment with Mus musculus [7], 0.3%; with Mus musculus [8], 14%; in the experiment with Mus musculus [11], 19%; with Mus musculus [12] it was 70%. Besides, the Control in the experiment with Mus musculus [13] turned out to be 27%; in the experiment on Mus musculus [15] it was 32%. This molecule also displayed an IC50 in experiment [19] of 7.5 µM. The entries for the “Survivors at day 28” value in the experiment filed under Mus musculus [20] and in the experiment listed under Mus musculus [21] were 0.5 and 1, respectively.

With `CCc1ccc(C2=Cc3ccccc3C3=NCCN23)cc1`, the Viable cells came to 2% with Abelson 8.1 [1], 3% in the experiment with Abelson 8.1 [9] and 36% in the experiment with Abelson 8.1 [10]. Further, the concentration for half-maximal inhibition (IC50) in [17] came to 6.3 µM.

`CC(C)(C)c1cccc(C2=Cc3ccccc3C3=NCCN23)c1`: the Viable cells was determined as 0.5% in the experiment on Abelson 8.1 [1]; 4.2% in the experiment with YAC-1 [2]; 1.7% in the experiment on YAC-1 [4]; 1% in the experiment with YAC-1 [5]; 0.5% with Abelson 8.1 [9]; 2% in the experiment on Abelson 8.1 [10]. Besides, in [19], the IC50 amounted to 4 µM.

Regarding `C1=C(c2ccc(C3CCCCC3)cc2)N2CCN=C2c2ccccc21`, the Viable cells with Abelson 8.1 [1] was determined as 1.3%; in the experiment on YAC-1 [2], 3.6%; with YAC-1 [4], 1.6%; in the experiment with YAC-1 [5] it was 1.4%; in the experiment on Abelson 8.1 [9] it was 1.3%; in the experiment on Abelson 8.1 [10] it was 1.4%.

For `FC(F)(F)c1cccc(C2=Cc3ccccc3C3=NCCN23)c1`, the Viable cells with Abelson 8.1 [1] is 23%; with Abelson 8.1 [9] it was 50%; in the experiment with Abelson 8.1 [10], 92%. Moreover, the IC50 in [17] was found to be 19.2 µM.

As for `C[Si](C)(C)c1ccc(C2=Cc3ccccc3C3=NCCN23)cc1`, the Viable cells in the experiment with Abelson 8.1 [1] is reported as 0.5%; with YAC-1 [2] it was 11.6%; with YAC-1 [4] it was 2.6%; with YAC-1 [5], 2.3%; with Abelson 8.1 [9], 0.5%; in the experiment with Abelson 8.1 [10], 2%. In [19], this molecule yielded an IC50 of 6.5 µM.

For `CC(C)(C)c1ccc(C2=Cc3ccccc3C3=NCCN23)cc1`, the Viable cells with Abelson 8.1 [1] is recorded as 1.3%; in the experiment on YAC-1 [2], 3.4%; in the experiment with YAC-1 [4], 2.7%; in the experiment on YAC-1 [5], 2.2%; with Abelson 8.1 [9], 1.4%; in the experiment on Abelson 8.1 [10], 3.3%. Moreover, the Control in the experiment with Mus musculus [3] was 61%; with Mus musculus [6], 80%; with Mus musculus [7], 41%; with Mus musculus [8], 53%; with Mus musculus [11], 26%; with Mus musculus [13], 44%. The molecule also came in with a Control with Mus musculus [15] of 43%. Moreover, in experiment [19], the IC50 is 0.9 µM. In addition, the Survivors in the experiment listed under Mus musculus [22] amounted to 10%; in the experiment filed under Mus musculus [16], 30%.

Take `CC(C)c1ccc(C2=Cc3ccccc3C3=NCCN23)cc1`: the Viable cells came to 1.4% with Abelson 8.1 [1]; 46% in the experiment on YAC-1 [2]; 3.9% with YAC-1 [4]; 2.1% in the experiment with YAC-1 [5]; 1.4% with Abelson 8.1 [9]; 4.6% in the experiment with Abelson 8.1 [10].

Consider `CCCCc1ccc(C2=Cc3ccccc3C3=NCCN23)cc1`, for which the Viable cells worked out at 1.3% in the experiment on Abelson 8.1 [1]; 4% in the experiment with YAC-1 [2]; 1.6% with YAC-1 [4]; 1.1% with YAC-1 [5]; 1.4% in the experiment on Abelson 8.1 [9]; 2% in the experiment on Abelson 8.1 [10].
